Measurements reported in ChEMBL document CHEMBL1154716, “Synthesis of some new S-triazine based chalcones and their derivatives as potent antimicrobial agents” (2010).
In brackets after ≈: the same amount, converted by molar mass. Activity calls are given as the source filed them. The rule behind the calls is not given here.

Columns and labels:
Salmonella typhimurium [1] = assay: Antimicrobial activity against Salmonella Typhimurium at 1 umol/disk after 24 hrs by disk diffusion assay; type: functional, organism-based; conditions: Salmonella enterica subsp. enterica serovar Typhimurium
In short: (§1)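 Disc diffusion on 4 mm filter discs. Bacteria are grown overnight in LB at 28 C, then adjusted in saline to 1.0 × 10^5 cfu/ml. The suspension is mixed into top agar over peptone agar plates. Plates are incubated 24 h at 28 C, and growth-inhibition zone diameter is measured. Streptomycin and ampicillin controls are applied from a 1 mg/ml stock. Tests are done in duplicate.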

Listeria monocytogenes [2] = assay: Antimicrobial activity against Listeria monocytogenes at 1 umol/spot after 18 hrs by TLC-bioautographic method; type: functional
In short: (§2)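 TLC bioautography. Samples are spotted on silica gel TLC plates, then sprayed with bacteria (1.0 × 10^5 cfu/ml) in tryptic soy broth. Plates are incubated 18 h at 37 C and sprayed with 3% aqueous p-iodonitrotetrazolium violet. After a further 3 h, growth is stopped with 70% EtOH. White zones on a pink background are scored as inhibition-zone diameter with standard errors.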

Escherichia coli [3] = assay: Antimicrobial activity against Escherichia coli at 1 umol/disk after 24 hrs by disk diffusion assay; type: functional; in short: as §1
Staphylococcus aureus [4] = assay: Antimicrobial activity against Staphylococcus aureus at 1 umol/spot after 18 hrs by TLC-bioautographic method; type: functional; in short: as §2
Salmonella typhimurium [5] = assay: Antimicrobial activity against Salmonella Typhimurium at 10 ug/disk after 24 hrs by disk diffusion assay; type: functional, organism-based; conditions: Salmonella enterica subsp. enterica serovar Typhimurium; in short: as §1
Micrococcus flavus [6] = assay: Antimicrobial activity against Micrococcus flavus at 1 umol/disk after 24 hrs by disk diffusion assay; type: functional; in short: as §1
Pseudomonas aeruginosa [7] = assay: Antimicrobial activity against Pseudomonas aeruginosa at 1 umol/spot after 18 hrs by TLC-bioautographic method; type: functional; in short: as §2
Salmonella typhimurium [8] = assay: Antimicrobial activity against Salmonella Typhimurium after 24 hrs by microdilution technique; type: functional, Salmonella enterica subsp. enterica serovar Typhimurium; conditions: Salmonella enterica
In short: (§3)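 Broth microdilution in LB medium. Inoculum is 1.0 × 10^4 cfu per well, from a saline-adjusted suspension of 1.0 × 10^5 cfu/ml. Compounds are dissolved in DMSO. Incubated 24 h at 28 C. MIC is the lowest concentration with no visible growth under a binocular microscope. MBC is read by subculture into fresh broth for 72 h, with no growth taken as 99.5% kill. OD is read at 655 nm.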

Staphylococcus aureus [9] = assay: Antimicrobial activity against Staphylococcus aureus at 1 umol/disk after 24 hrs by disk diffusion assay; type: functional; design: unit not given here; in short: as §1
Salmonella typhimurium [10] = assay: Antimicrobial activity against Salmonella Typhimurium at 1 umol/spot after 18 hrs by TLC-bioautographic method; type: functional, Salmonella enterica subsp. enterica serovar Typhimurium; in short: as §2
Pseudomonas aeruginosa [11] = assay: Antimicrobial activity against Pseudomonas aeruginosa after 24 hrs by microdilution technique; type: functional; in short: as §3
Listeria monocytogenes [12] = assay: Antimicrobial activity against Listeria monocytogenes at 1 umol/disk after 24 hrs by disk diffusion assay; type: functional; in short: as §1
Micrococcus flavus [13] = assay: Antimicrobial activity against Micrococcus flavus after 24 hrs by microdilution technique; type: functional; in short: as §3
Enterobacter cloacae [14] = assay: Antimicrobial activity against Enterobacter cloacae after 24 hrs by microdilution technique; type: functional; in short: as §3
Listeria monocytogenes [15] = assay: Antimicrobial activity against Listeria monocytogenes at 10 ug/disk after 24 hrs by disk diffusion assay; type: functional; in short: as §1
Enterobacter cloacae [16] = assay: Antimicrobial activity against Enterobacter cloacae at 10 ug/disk after 24 hrs by disk diffusion assay; type: functional; in short: as §1
Staphylococcus aureus [17] = assay: Antimicrobial activity against Staphylococcus aureus after 24 hrs by microdilution technique; type: functional; in short: as §3
Bacillus cereus [18] = assay: Antimicrobial activity against Bacillus cereus at 1 umol/spot after 18 hrs by TLC-bioautographic method; type: functional; in short: as §2
Listeria monocytogenes [19] = assay: Antimicrobial activity against Listeria monocytogenes after 24 hrs by microdilution technique; type: functional; in short: as §3
Bacillus cereus [20] = assay: Antimicrobial activity against Bacillus cereus after 24 hrs by microdilution technique; type: functional; in short: as §3
Bacillus cereus [21] = assay: Antimicrobial activity against Bacillus cereus at 1 umol/disk after 24 hrs by disk diffusion assay; type: functional; in short: as §1
Micrococcus flavus [22] = assay: Antimicrobial activity against Micrococcus flavus at 1 umol/spot after 18 hrs by TLC-bioautographic method; type: functional; in short: as §2
Escherichia coli [23] = assay: Antimicrobial activity against Escherichia coli after 24 hrs by microdilution technique; type: functional; in short: as §3
Staphylococcus aureus [24] = assay: Antimicrobial activity against Staphylococcus aureus at 10 ug/disk after 24 hrs by disk diffusion assay; type: functional; in short: as §1
Pseudomonas aeruginosa [25] = assay: Antimicrobial activity against Pseudomonas aeruginosa at 1 umol/disk after 24 hrs by disk diffusion assay; type: functional; in short: as §1
Micrococcus flavus [26] = assay: Antimicrobial activity against Micrococcus flavus at 10 ug/disk after 24 hrs by disk diffusion assay; type: functional; in short: as §1
Escherichia coli [27] = assay: Antimicrobial activity against Escherichia coli at 1 umol/spot after 18 hrs by TLC-bioautographic method; type: functional; in short: as §2
Enterobacter cloacae [28] = assay: Antimicrobial activity against Enterobacter cloacae at 1 umol/spot after 18 hrs by TLC-bioautographic method; type: functional; in short: as §2
Bacillus cereus [29] = assay: Antimicrobial activity against Bacillus cereus at 10 ug/disk after 24 hrs by disk diffusion assay; type: functional; in short: as §1
Pseudomonas aeruginosa [30] = assay: Antimicrobial activity against Pseudomonas aeruginosa at 10 ug/disk after 24 hrs by disk diffusion assay; type: functional; in short: as §1
Escherichia coli [31] = assay: Antimicrobial activity against Escherichia coli at 10 ug/disk after 24 hrs by disk diffusion assay; type: functional; in short: as §1
Enterobacter cloacae [32] = assay: Antimicrobial activity against Enterobacter cloacae at 1 umol/disk after 24 hrs by disk diffusion assay; type: functional; in short: as §1

MIC (Salmonella typhimurium [8])	MIC (Pseudomonas aeruginosa [11])	MIC (Micrococcus flavus [13])	MIC (Enterobacter cloacae [14])	Compound	inhibition zone (IZ) (Salmonella typhimurium [1])	inhibition zone (IZ) (Listeria monocytogenes [2])	inhibition zone (IZ) (Escherichia coli [3])	inhibition zone (IZ) (Staphylococcus aureus [4])	inhibition zone (IZ) (Salmonella typhimurium [5])	inhibition zone (IZ) (Micrococcus flavus [6])	inhibition zone (IZ) (Pseudomonas aeruginosa [7])	MBC (Salmonella typhimurium [8])	inhibition zone (IZ) (Staphylococcus aureus [9])	MBC (Pseudomonas aeruginosa [11])	inhibition zone (IZ) (Listeria monocytogenes [12])	MBC (Micrococcus flavus [13])	MBC (Enterobacter cloacae [14])	inhibition zone (IZ) (Listeria monocytogenes [15])	inhibition zone (IZ) (Enterobacter cloacae [16])	MBC (Staphylococcus aureus [17])	other results
179 µM (≈ 99.9 µg/mL)	179 µM (≈ 99.9 µg/mL)	179 µM (≈ 99.9 µg/mL)	89.5 µM (≈ 49.9 µg/mL)	Nc1nc(-c2ccc(Cl)cc2)cc(-c2ccc(Nc3nc(Nc4ccccc4)nc(Nc4ccccc4)n3)cc2)n1	inactive	0.08 millimeter	inactive	0.04 millimeter	inactive	0.05 millimeter	inactive	358 µM (≈ 200 µg/mL)	0.04	358 µM (≈ 200 µg/mL)	inactive	358 µM (≈ 200 µg/mL)	179 µM (≈ 99.9 µg/mL)	inactive	inactive	358 µM (≈ 200 µg/mL)	inhibition zone (IZ) (Salmonella typhimurium [10]): 0.07 millimeter; MIC (Staphylococcus aureus [17]): 179 µM (≈ 99.9 µg/mL); inhibition zone (IZ) (Bacillus cereus [18]): 0.09 millimeter; MBC (Listeria monocytogenes [19]): 716 µM (≈ 400 µg/mL); MIC (Listeria monocytogenes [19]): 358 µM (≈ 200 µg/mL); MBC (Bacillus cereus [20]): 179 µM (≈ 99.9 µg/mL); MIC (Bacillus cereus [20]): 89.5 µM (≈ 49.9 µg/mL); inhibition zone (IZ) (Bacillus cereus [21]): inactive; inhibition zone (IZ) (Micrococcus flavus [22]): 0.07 millimeter; MBC (Escherichia coli [23]): 179 µM (≈ 99.9 µg/mL); MIC (Escherichia coli [23]): 89.5 µM (≈ 49.9 µg/mL); zone of inhibition at 10 µg/disc (Staphylococcus aureus [24]; read-out: IZ): 7 mm; inhibition zone (IZ) (Pseudomonas aeruginosa [25]): inactive; zone of inhibition at 10 µg/disc (Micrococcus flavus [26]; read-out: IZ): 9 mm; inhibition zone (IZ) (Escherichia coli [27]): 0.08 millimeter; inhibition zone (IZ) (Enterobacter cloacae [28]): inactive; inhibition zone (IZ) (Bacillus cereus [29]): inactive; inhibition zone (IZ) (Pseudomonas aeruginosa [30]): inactive; inhibition zone (IZ) (Escherichia coli [31]): inactive; inhibition zone (IZ) (Enterobacter cloacae [32]): inactive
348 µM (≈ 200 µg/mL)	696 µM (≈ 400 µg/mL)	696 µM (≈ 400 µg/mL)	696 µM (≈ 400 µg/mL)	CC(=O)N1N=C(c2ccc(Nc3nc(Nc4ccccc4)nc(Nc4ccccc4)n3)cc2)CC1c1ccc(Cl)cc1 (stereo not given)	inactive	0.09 millimeter	inactive	0.08 millimeter	inactive	inactive	inactive	696 µM (≈ 400 µg/mL)	inactive	696 µM (≈ 400 µg/mL)	inactive	696 µM (≈ 400 µg/mL)	696 µM (≈ 400 µg/mL)	inactive	inactive	696 µM (≈ 400 µg/mL)	inhibition zone (IZ) (Salmonella typhimurium [10]): 0.07 millimeter; MIC (Staphylococcus aureus [17]): 696 µM (≈ 400 µg/mL); inhibition zone (IZ) (Bacillus cereus [18]): 0.08 millimeter; MBC (Listeria monocytogenes [19]): 696 µM (≈ 400 µg/mL); MIC (Listeria monocytogenes [19]): 696 µM (≈ 400 µg/mL); MBC (Bacillus cereus [20]): 696 µM (≈ 400 µg/mL); MIC (Bacillus cereus [20]): 696 µM (≈ 400 µg/mL); inhibition zone (IZ) (Bacillus cereus [21]): inactive; inhibition zone (IZ) (Micrococcus flavus [22]): inactive; MBC (Escherichia coli [23]): 696 µM (≈ 400 µg/mL); MIC (Escherichia coli [23]): 348 µM (≈ 200 µg/mL); inhibition zone (IZ) (Staphylococcus aureus [24]): inactive; inhibition zone (IZ) (Pseudomonas aeruginosa [25]): inactive; inhibition zone (IZ) (Micrococcus flavus [26]): inactive; inhibition zone (IZ) (Escherichia coli [27]): inactive; inhibition zone (IZ) (Enterobacter cloacae [28]): 0.09 millimeter; inhibition zone (IZ) (Bacillus cereus [29]): inactive; inhibition zone (IZ) (Pseudomonas aeruginosa [30]): inactive; inhibition zone (IZ) (Escherichia coli [31]): inactive; inhibition zone (IZ) (Enterobacter cloacae [32]): inactive
376 µM (≈ 206 µg/mL)	376 µM (≈ 206 µg/mL)	188 µM (≈ 103 µg/mL)	732 µM (≈ 400 µg/mL)	CC(=O)N1N=C(c2ccc(Nc3nc(Nc4ccccc4)nc(Nc4ccccc4)n3)cc2)CC1c1cccs1 (stereo not given)	inactive	0.08 millimeter	inactive	inactive	inactive	inactive	inactive	732 µM (≈ 400 µg/mL)	inactive	732 µM (≈ 400 µg/mL)	inactive	376 µM (≈ 206 µg/mL)	732 µM (≈ 400 µg/mL)	inactive	inactive	732 µM (≈ 400 µg/mL)	inhibition zone (IZ) (Salmonella typhimurium [10]; Salmonella enterica subsp. enterica serovar Typhimurium): inactive; MIC (Staphylococcus aureus [17]): 376 µM (≈ 206 µg/mL); inhibition zone (IZ) (Bacillus cereus [18]): 0.08 millimeter; MBC (Listeria monocytogenes [19]): 732 µM (≈ 400 µg/mL); MIC (Listeria monocytogenes [19]): 732 µM (≈ 400 µg/mL); MBC (Bacillus cereus [20]): 376 µM (≈ 206 µg/mL); MIC (Bacillus cereus [20]): 188 µM (≈ 103 µg/mL); inhibition zone (IZ) (Bacillus cereus [21]): inactive; inhibition zone (IZ) (Micrococcus flavus [22]): inactive; MBC (Escherichia coli [23]): 376 µM (≈ 206 µg/mL); MIC (Escherichia coli [23]): 188 µM (≈ 103 µg/mL); inhibition zone (IZ) (Staphylococcus aureus [24]): inactive; inhibition zone (IZ) (Pseudomonas aeruginosa [25]): inactive; inhibition zone (IZ) (Micrococcus flavus [26]): inactive; inhibition zone (IZ) (Escherichia coli [27]): inactive; inhibition zone (IZ) (Enterobacter cloacae [28]): 0.1 millimeter; inhibition zone (IZ) (Bacillus cereus [29]): inactive; inhibition zone (IZ) (Pseudomonas aeruginosa [30]): inactive; inhibition zone (IZ) (Escherichia coli [31]): inactive; inhibition zone (IZ) (Enterobacter cloacae [32]): inactive
